Hits are enriched below; roughly 3.5% of the tested compounds scored in any of these assays.
RGS4 pot: RGS4 potentiators or activators, primary screen, cell-based, HEK293 M3R inducible RGS4, calcium flux; B-score at 10 µM; carbachol calcium flux Fluo4; hits give low values; AID 463111, 2010; hit rate 0.92% among 310,000;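 active = B-score of the integrated calcium signal more than 4 SD below the library mean, with starting fluorescence not abnormally high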;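 also: negative B-score means reduced calcium response which marks RGS4 activation or potentiation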
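test system = M3R-expressing HEK293 line, RGS4 induced by doxycycline | probe or stimulus = carbachol at ECmax as muscarinic agonist stimulus | timing = dye loading 30 min 37 °C, buffer rest 30 min RT | signal = calcium dye Fluo4 fluorescence | evaluation = B score from integrated fluorescence ratio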
MrgX1 antag: antagonists of human MrgX1 receptor, primary screen, HEK293 cells, Fluo-4 calcium flux; hit rate 1.3% among 310,000; Mas-related G-protein coupled receptor member X1 (Homo sapiens), Q96LB2; AID 588676, 2011; B-score at 10 µM; BAM8-22 antagonism; hits give low values;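 active = calcium-response B-score plate-corrected more than 3 library SD below zero, starting fluorescence within 5 deviations, no agonist response on first addition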;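 also: peak minus trough fluorescence over baseline after final BAM8-22 challenge near maximal dose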
MrgX1 agonist: agonists of human MrgX1 receptor, primary screen, HEK293 cells, Fluo-4 calcium flux; Mas-related G-protein coupled receptor member X1 (Homo sapiens), Q96LB2; Fluo-4 calcium fluorescence, agonist mode; hits give high values; B-score at 10 µM; hit rate 0.44% among 310,000; AID 588627, 2011;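 active = calcium response B-score plate-corrected fluorescence ratio at least 3 library SD, with starting fluorescence B-score inside 5 SD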
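Material – MrgX1-expressing HEK293 cells · Input – 15,000 cells seeded per well · Dosing – compound as first of three additions · Times – overnight seeding, then 1 h dark dye loading · Measured by – kinetic Fluo-4 NW fluorescence of intracellular calcium · Read-out – B-scored fluorescence response ratio · Benchmarks – positive and negative control wells on each plate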
RGS4 inh: RGS4 inhibitors, primary screen, cell-based, HEK293 M3R inducible RGS4, calcium flux. Regulator of G-protein signaling 4 (Homo sapiens), P49798. Fluo-4 calcium flux; hits give high values; triggered by carbachol at its EC20. B-score at 10 µM. hit rate 0.45% among 310,000;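 active = B-score, a plate-corrected calcium signal, over three deviations above library mean, with baseline fluorescence within five deviations of library mean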;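 also: RGS4 expression induced by doxycycline in cells with stable M3 receptor; B-score is computed from the integrated fluorescence ratio over baseline after carbachol; higher B-score means a larger calcium signal and so more RGS4 inhibition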
Target sequence (P49798 whole entry, looked up): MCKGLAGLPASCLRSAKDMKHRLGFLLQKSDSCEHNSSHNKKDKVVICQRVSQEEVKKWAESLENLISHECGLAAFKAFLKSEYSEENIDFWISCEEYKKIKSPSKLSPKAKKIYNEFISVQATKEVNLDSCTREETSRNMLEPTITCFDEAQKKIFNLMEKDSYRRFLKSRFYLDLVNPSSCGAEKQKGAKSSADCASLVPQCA
MrgX1 PAM: positive allosteric modulators of MrgX1, primary screen, HEK293 cells, Fluo-4 calcium flux. B-score at 10 µM. FDSS; hits give high values. hit rate 0.63% among 310,000;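 active = plate-corrected calcium response at least 3 library SD above typical, normal starting fluorescence, not activating the receptor alone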;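 also: compound read alongside a low EC10 to EC30 dose of BAM8-22 agonist; peak minus trough fluorescence over baseline measured at the second addition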
RGS4 activ val: reduced carbachol calcium response, RGS4-induced M3R cells, confirmation, RGS4 activator project, cell-based, HEK293 M3R/RGS4 inducible, calcium flux, duplicate. shares compounds with RGS4 pot. hit rate 89% among 1,100. inhibition, % at 10 µM. carbachol calcium flux Fluo4;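 active = inhibition above 3 SD of the buffer control wells, cut at about 41% in these data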;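 also: signal is the integrated peak-minus-minimum Fluo4 fluorescence over baseline ratio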
RGS4 act ctr: counter-screen for RGS4 activators: effect in non-induced cells; hit rate 82% among 1,100; AID 602283; inhibition, % at 10 µM; shares compounds with RGS4 pot; HEK293 M3R non-induced RGS4, Fluo4 calcium flux; after carbachol challenge at its EC90;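 active = inhibition exceeding 3 SD of buffer-only control wells, cut at about 26% in these data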;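 also: percent drop in integrated peak-minus-baseline over baseline Fluo4 ratio after carbachol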
Starred values were filed as active, the others as inactive; i = inactive; . = no result given.

SMILES | RGS4 pot | MrgX1 antag | MrgX1 agonist | RGS4 inh | MrgX1 PAM | RGS4 activ val | RGS4 act ctr
Cc1ccccc1NC(=O)c1cccc2nc3ccccc3nc12 | -7.76* | i | i | i | i | 86.0* | 59.3*
CC(C)(C)c1cc(C(=O)NNC(=O)Nc2ccccc2)n(Cc2ccccc2)n1 | i | -4.9* | i | i | i | . | .
COc1cc(N2N=C(c3ccccc3)CC2c2ccccc2)c(C=O)cc1C=O (centres undefined) | i | i | i | i | i | . | .
CSc1ccc2c(c1)C(N1CCN(C)CC1)Cc1ccc(F)cc1S2 (centres undefined) | -11.5* | i | i | i | i | 94.0* | 89.8*
CC(C)N(C)Cc1nnnn1CC(=O)NCCc1cccc(C(F)(F)F)c1 | i | i | i | i | i | . | .
c1ccc(OCc2ccc(CCCN3CCOCC3)cc2)cc1 | -8.06* | i | i | i | i | 57.5* | 83.8*
COc1ccc(NC(=O)c2ccc3ccccc3n2)cc1S(=O)(=O)N1CCCCC1 | -8.62* | i | i | i | i | 92.0* | 49.3*
O=C(c1ccco1)N(CC1CCCO1)c1nc(-c2ccccc2)cs1 (centres undefined) | i | i | i | i | i | . | .
CC(C)N1CCc2c(sc(NC(=O)Cc3ccccc3)c2C(N)=O)C1 | i | i | i | i | i | . | .
O=C(NNC(=O)c1ccc(SCC2CCCO2)c([N+](=O)[O-])c1)c1ccc(Cl)c([N+](=O)[O-])c1 (centres undefined) | i | i | i | i | i | . | .
O=C1CCc2cc(S(=O)(=O)NC3CCCCC3)cc3c2N1CC3 | i | i | i | i | i | . | .
COc1ccc(C(CNC(=O)c2cccc(S(=O)(=O)NCc3ccccc3)c2)N(C)C)cc1 (centres undefined) | i | i | i | i | i | . | .
CCOC(=O)Nc1ccc2c(c1)N(C(=O)CCN(CC)CC)c1ccccc1CC2 | i | i | i | i | i | . | .
O=C(NCC1CCN(c2ccc(S(=O)(=O)N3CCOCC3)cc2)CC1)c1cccc(Cl)c1 | -8.05* | i | i | i | i | 90.0* | 92.3*
COc1cc(/C=N/c2oc(-c3ccccc3)cc2C#N)ccc1O | -7.75* | i | i | i | i | 0.0 | 0.0
CCCN1C=CC(=C/C=C(\C#N)C(=O)OCC)C=C1 | i | i | i | i | i | . | .
COc1cccc(NC(=O)N2CCN(c3nnnn3-c3ccccc3)CC2)c1 | i | i | i | i | i | . | .
CCCOc1ccc(C(=O)NNC(=S)NC(=O)c2ccccc2[N+](=O)[O-])cc1 | i | i | i | i | 8.39* | . | .
COc1ccc(C(O)(CCN2CCCCC2)C2CCCCC2)cc1 (centres undefined) | -10.3* | i | i | i | i | 92.0* | 95.3*
Cc1ccc(S(=O)(=O)N2CCN(C(=O)c3cc4c(C)nn(-c5ccccc5C)c4s3)CC2)cc1 | -8.52* | i | i | i | i | 83.0* | 33.8*
Cc1ccc(C(=O)Nc2ccccc2C(=O)NCc2ccco2)cc1S(=O)(=O)N1CCCCC1 | i | i | i | i | i | . | .
Cc1nc(C)c(Oc2cccc(C(F)(F)F)c2)c(=O)[nH]1 | i | i | i | i | i | . | .
CC(=O)c1cccc(CN2CCCC(C(=O)c3ccc4c(c3)OCO4)C2)c1 (centres undefined) | -8.3* | i | i | i | i | 74.0* | 26.3*
CC(=O)c1ccc(Nc2cc(C)nc3c(C)cccc23)cc1 | i | i | i | i | i | . | .
CC(=Nc1ccc(Br)cc1)c1sc2ccccc2c1O | i | i | i | i | i | . | .
O=C(NC(=S)Nc1ccc(CN2CCOCC2)cc1)c1ccc(-c2cccc(Cl)c2)o1 | -9.92* | i | i | i | i | 93.5* | 91.3*
O=C1CSC2(C(=O)N3CCCc4cccc2c43)N1c1cccc(C(F)(F)F)c1 (centres undefined) | -8.21* | i | i | i | i | 90.5* | 76.3*
